The values below come from PubChem BioAssay.

Experiment [1] can be described thus: OD615 S. cerevisiae growth inhibition, permissive medium, pilot counter-assay, permissive growth control for S. cerevisiae lifespan shortening project (AID 705;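 active = growth inhibition above 25% in both replicates, a cutoff set 3 SD above the mean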). As to conditions: OD615, 24 h, at 10 µM, active compounds read high. The method, boiled down:
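System: Engineered DeaD yeast | Buffer or medium: SC raffinose/galactose permissive medium | Doses: 10 µM single dose, 0.25% DMSO | Times: 24 h exposure, 30 °C | Measured by: OD615 turbidity read | Read-out: Yeast growth inhibition indicated by reduced 24 h OD615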

Experiment [2] is described as follows: Restrictive medium S. cerevisiae growth inhibition, OD615, pilot screen of yeast lifespan reduction project, restrictive growth control (AID 706;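 active = growth inhibition above a set limit, 3 SD over mean compound inhibition, in both replicates, cut at about 43% in these data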;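 also: modified DeaD lifespan yeast strain shifted to restrictive glucose medium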). Particulars: OD615, 48 h, at 10 µM, active compounds read high. Put shortly:
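Assay system: engineered S. cerevisiae DeaD strain; Buffer or medium: CSMM-D glucose medium; Dosing: 10 µM compound, 0.25% DMSO; Times: cell pre-growth 4 h, compound exposure 48 h, 30 °C; Detection: absorbance (optical density) measured at 615 nm.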

Experiment [3] is described as follows: viability gain of MRP-1-high H69AR cells under doxorubicin, pilot screen, MRP-1 activator project, CellTiter-Glo, duplicate (AID 807;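 active = viability increase at or above a cutoff of the median across tested compounds plus 3 SD, cut at about 8.5% in these data, passing the limit was not always enough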;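 also: compound pretreatment 18-22 h then 72 h combined with doxorubicin; 0% = doxorubicin alone and 100% = vehicle without doxorubicin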). As to conditions: H69AR viability with doxorubicin, CellTiter-Glo luminescence; at 10 µM; active compounds read high.
The nature of experiment [4]: growth suppression of beta-catenin knockout HCT116, pilot screen, human colon tumor cells (AID 823;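 active = cell viability at or below a set limit in both duplicate runs, the limit being the all-compound median minus 4 SD, cut at about 23% in these data, passing the limit was not always enough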;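 also: 0% = wells killed by 20 µM Hyamine and 100% = untreated DMSO cell wells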). Particulars: CellTiter-Glo, 60 h, at 10 µM, active compounds read low.
A short description of experiment [5]: growth suppression of PTEN-deleted HCT116, pilot screen, cell-based, HCT116 clonal line, CellTiter-Glo (AID 824;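 active = viability at or below 27.92% in each of two runs, the all-compound median minus 4 SD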;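 also: 0% = 20 µM Hyamine control and 100% = vehicle cell control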). As to conditions: 60 h, at 10 µM, active compounds read low.
Experiment [6] is described as follows: inhibitors of the yeast RAM network, pilot screen, dse1pr::URA3 reporter, 5-FOA selection (AID 869;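 active = inhibition over a set limit, the all-compound mean plus 3 SD, in both replicate runs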;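 also: 0% = DMSO wells with no growth and 100% = 10 µM 1-NA-PP1 with full growth; RAM network block rescues cells from 5-FOA so hits raise OD615 growth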). As to conditions: S. cerevisiae dse1pr::URA3 5-FOA growth, OD615, 2 d; at 10 µM; active compounds read high; strain carries analog-sensitive mutant Cbk1 kinase.
Experiment [7] can be described thus: RAM signaling pathway blockade in yeast – S. cerevisiae, Pdr1DBD-CYC8 efflux-inhibited sensitized strain, primary screen (AID 1298).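 Also: 0% = DMSO untreated cells without growth and 100% = 10 µM 1-NA-PP1 full growth; higher means more yeast growth rescued from 5-FOA killing.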 Particulars: S. cerevisiae cbk1-as DSE1-URA3 strain, 5-FOA growth OD615, 2 d; at 50 µM; active compounds read high.

Unmarked numbers belong to inactive results. Inconclusive results are not listed. The source made the active and inactive calls.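 The calls were made as follows, unless noted: active = RAM network inhibition above 8.4% in each of two replicates, 3 SD over the compound average; inconclusive = above 8.4% inhibition in only one replicate; inactive = 8.4% inhibition or less in each replicate.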

Broadly, the viability is a read-out of living cells in per cent, often relative to untreated cells. Usually inhibition stands for the share of the control response that was lost under treatment. Turning to `CCCNS(=O)(=O)c1cccc2cccnc12`, the growth inhibition is -6.87% in experiment [1] and 6.17% in experiment [2]. The viability increase in experiment [3] is -1.58%. Also, the viability in experiment [4] is 101%; in experiment [5], 96.5%. Besides, the inhibition in experiment [6] is 1.89%. Further, the RAM network inhibition in experiment [7] is 0.72%.

Turning to `CCOc1ccc(N(CC(=O)NCc2cccs2)S(=O)(=O)c2c(C)noc2C)cc1`, the values for the growth inhibition in experiment [1] and in experiment [2] were -17.4% and -7.87%, respectively. Moreover, the viability increase in experiment [3] is -2.25%. For the same compound, the viability in experiment [4] is 95.1%; in experiment [5], 94.7%. In addition, the inhibition in experiment [6] is 1.49%. Also, the RAM network inhibition in experiment [7] is 6.62%.

Consider `Cc1ccc2[nH]c(=O)c3cc(C(=O)N4CCN(C(=O)c5ccco5)CC4)sc3c2c1`, for which the figures for the growth inhibition in experiment [1] and in experiment [2] were 5.33% and 7.05%, respectively. The viability increase in experiment [3] was -3.84%. Further, the values for the viability in experiment [4] and in experiment [5] were 99% and 92.3%, respectively. For the same compound, in experiment [6], the inhibition was 1.16%. For the same compound, in experiment [7], the RAM network inhibition was 7.89%.

As to `CC(C)C(NS(=O)(=O)c1ccc2c(c1)oc(=O)n2C)C(=O)N1CCN(Cc2ccccc2)CC1` (centres undefined), the growth inhibition was -5.8% in experiment [1] and -20.3% in experiment [2]. The viability increase in experiment [3] is -3.99%. Moreover, the viability in experiment [4] is 88.9%; in experiment [5] it was 92%. For the same compound, in experiment [6], the inhibition is 2.62%. Besides, in experiment [7], the RAM network inhibition was -2.73%.

In the case of `O=P(O)(CN1CCCCC1)C1CCCCC1O` (centres undefined), the values for the growth inhibition in experiment [1] and in experiment [2] were -11.2% and -3.29%, respectively. In addition, in experiment [3], the viability increase is -1.71%. Further, the viability is 105% in experiment [4] and 104% in experiment [5]. Moreover, in experiment [6], the inhibition was 0.06%. Besides, the RAM network inhibition in experiment [7] was 1.57%.

On to `CCn1c(=O)c2cc(C(=O)NCCN3CCOCC3)sc2c2ccccc21`, for which the growth inhibition in experiment [1] is -7.14%; in experiment [2], -3.89%. Also, the viability increase in experiment [3] is -4.73%. Further, the viability in experiment [4] is 92.2%; in experiment [5], 76.1%. Also, in experiment [6], the inhibition was 2.47%. The RAM network inhibition in experiment [7] was 1.02%.

As for `N#CCC(=O)Nc1ccccc1C(=O)O`, the values for the growth inhibition in experiment [1] and in experiment [2] were -4.9% and 0.025%, respectively. The viability increase in experiment [3] was -2.8%. Moreover, the viability in experiment [4] is 94.8%; in experiment [5] it was 97%. Also, the inhibition in experiment [6] was 0.695%. For the same compound, the RAM network inhibition in experiment [7] was -0.92%.

Take `CCOc1ccc(CCNc2cc(C)nc3ncnn23)cc1OCC`: the growth inhibition in experiment [1] is -1.77%; in experiment [2], 4.5%. In addition, the viability increase in experiment [3] is -2.06%. Further, the values for the viability in experiment [4] and in experiment [5] were 90.3% and 94.1%, respectively. Besides, the inhibition in experiment [6] was 1.71%. The RAM network inhibition in experiment [7] was 1.15%.

For the compound `CCN1CCCC1CNC(=O)Cn1cc2c(n1)CCC(C)C2` (centres undefined), the growth inhibition in experiment [1] is -3.58%; in experiment [2] it was 0.66%. Moreover, in experiment [3], the viability increase was -1.37%. For the same compound, the results for the viability in experiment [4] and in experiment [5] were 91.7% and 100%, respectively. The inhibition in experiment [6] was 0.72%. Moreover, in experiment [7], the RAM network inhibition is 1.7%.

Regarding `CCN1C(=O)c2ccccc2S(=O)c2ccc(C(=O)NCCCN3CCCC3=O)cc21` (centres undefined), the growth inhibition in experiment [1] was -7.88%; in experiment [2], -6.62%. The viability increase in experiment [3] was -3.1%. Also, the viability in experiment [4] was 97.5%; in experiment [5] it was 87.7%. In addition, the inhibition in experiment [6] is 0.64%. Moreover, in experiment [7], the RAM network inhibition is -1.15%.

As for `CC1(C)Cc2c(C#N)c(N)sc(=S)c2CO1`, the growth inhibition in experiment [1] was 21.9%; in experiment [2] it was 67% (active). Besides, the viability increase in experiment [3] was -1.77%. Besides, the viability in experiment [4] is 101%; in experiment [5] it was 106%. For the same compound, the inhibition in experiment [6] is 1.27%. The RAM network inhibition in experiment [7] is 2.98%.

For the compound `Cc1ccc(-n2ncc3c(=O)n(CC(=O)NCc4ccco4)cnc32)cc1C`, the growth inhibition is -5.52% in experiment [1] and -6.3% in experiment [2]. For the same compound, the viability increase in experiment [3] was -5.18%. Further, the figures for the viability in experiment [4] and in experiment [5] were 74.4% and 56.4%, respectively. Besides, in experiment [6], the inhibition is 2.71%. In addition, the RAM network inhibition in experiment [7] is 1.9%.

Consider `CCOC(=O)C1CCCN(C(=O)c2ccc(CNc3c(N4CCC(C)CC4)c(=O)c3=O)cc2)C1` (centres undefined), for which the results for the growth inhibition in experiment [1] and in experiment [2] were -16.1% and -24.3%, respectively. In experiment [3], the viability increase was 0.29%. The viability in experiment [4] was 102%; in experiment [5] it was 98.9%. Besides, the inhibition in experiment [6] is 2.57%. In experiment [7], the RAM network inhibition is 4.84%.

`COc1ccc2oc(-c3ccccc3)c(C(N)=O)c2c1`: the growth inhibition in experiment [1] was 2.25%; in experiment [2], 11.4%. In addition, the viability increase in experiment [3] was -2.49%. Further, the viability is 99.1% in experiment [4] and 97.5% in experiment [5]. In experiment [6], the inhibition was 0.53%. In experiment [7], the RAM network inhibition is 1.82%.

Regarding `CCOc1ccc(S(=O)(=O)n2ccnc2)c2ccccc12`, the growth inhibition in experiment [1] was -2.9%; in experiment [2], 0.2%. Also, in experiment [3], the viability increase was -1.1%. In addition, the viability in experiment [4] was 101%; in experiment [5], 106%. Moreover, in experiment [6], the inhibition is 0.31%. For the same compound, the RAM network inhibition in experiment [7] was 2.78%.

As for `COC(=O)C1=CNC=C(C(=O)OC)C1c1ccc(C(=O)OC)cc1`, the values for the growth inhibition in experiment [1] and in experiment [2] were 1.55% and 6.7%, respectively. Besides, in experiment [3], the viability increase was -3.35%. Besides, the viability in experiment [4] was 93.5%; in experiment [5], 98.3%. In experiment [6], the inhibition was 0.165%. For the same compound, the RAM network inhibition in experiment [7] was 2.17%.

Turning to `Cc1ccccc1N1C(=O)c2sc3nc4c(c(=O)n3c2C1=O)CCC4`, the growth inhibition is 4.62% in experiment [1] and 25.2% in experiment [2]. The viability increase in experiment [3] was -4.72%. In addition, the viability in experiment [4] is 97%; in experiment [5], 96.8%. Besides, the inhibition in experiment [6] is 1.5%. Moreover, the RAM network inhibition in experiment [7] is 2.56%.
